Compound activity (PubChem BioAssay)
Shown are actives, neighbours in structure and some others; about 4% of the full set was active somewhere.
GPR7 antag: GPR7 receptor antagonists, primary screen, cell-based, fluorescence, single concentration | inhibition, % at 4.4 µM | 290,000 compounds, 1.1% hits | AID 1861, 2009 | GPR7-expressing cells, fluorescence antagonist assay; in the data active means inhibition above about 16%, passing the limit was not always enough;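 further: cells stimulated with the agonist NPW; 0% = agonist with vehicle and 100% = vehicle without agonist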
Target sequence (P48145 whole entry, looked up): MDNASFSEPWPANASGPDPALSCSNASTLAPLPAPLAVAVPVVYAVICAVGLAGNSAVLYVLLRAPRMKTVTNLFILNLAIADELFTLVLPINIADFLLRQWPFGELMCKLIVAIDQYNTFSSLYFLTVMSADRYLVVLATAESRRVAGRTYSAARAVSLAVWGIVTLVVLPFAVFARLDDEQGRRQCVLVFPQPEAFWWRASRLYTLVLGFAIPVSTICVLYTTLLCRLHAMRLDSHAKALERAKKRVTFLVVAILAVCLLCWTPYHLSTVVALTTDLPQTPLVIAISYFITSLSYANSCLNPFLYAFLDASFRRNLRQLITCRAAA
DAGLB inh: DAGLB lipase inhibitors, primary screen, biochemical, fluorescence, HTS; 340,000 compounds, 0.059% hits; Diacylglycerol lipase-beta (Homo sapiens), Q8NCG7; AID 504411, 2011; inhibition, % at 5.17 µM; HEK293T DAGLB membrane lysate, EnzChek fluorogenic substrate; in the data active means inhibition above about 34%;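 further: 0% = enzyme with vehicle and 100% = wells lacking enzyme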
TAAR1 antagonist: human TAAR1 antagonists, primary screen, Fluo-8 calcium fluorescence, CHO RD-HGA16 cells. Trace amine-associated receptor 1 (Homo sapiens), Q96RJ0. antagonist. inhibition, % at 3 µM. 360,000 compounds, 1.5% hits;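 active means inhibition above a per-plate cutoff, the mean inhibition of test compounds on that plate plus 3 SD, cut at about 49% in these data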;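 further: 0% = DMSO plus EC80 beta-PEA response and 100% = DMSO alone without agonist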
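Material: RD-HGA16 CHO cells with stable hTAAR1 and Gα16; Dosing: single nominal final test compound concentration of 3 µM; Schedule: seeding 17-24 h prior, 75-min 37 °C, 30-min RT dye loading; Detection: kinetic Fluo-8 calcium fluorescence measurement; Measure: % inhibition from peak post-agonist over basal fluorescence ratio; Benchmarks: vehicle and agonist controls.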
MPTP inh: mitochondrial permeability transition pore inhibitors, primary screen, biochemical, isolated mouse mitochondria, absorbance | Ca2+ swelling absorbance, 30 min | inhibition, % at 10 µM | 360,000 compounds, 1.4% hits;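 active means inhibition of 50% or more, scaled per plate between neutral and stimulator controls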;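 further: 0% = DMSO wells given calcium and 100% = 1 mM EGTA wells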
TAAR1 ag: human TAAR1 agonists, primary screen, Fluo-8 calcium fluorescence, CHO RD-HGA16 cells. 360,000 compounds, 0.99% hits. vehicle wells 0%, saturating PEA agonist 100%. activation, % at 3 µM. Trace amine-associated receptor 1 (Homo sapiens), Q96RJ0. AID 624467, 2012;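 active means activation above the mean activation of all test compounds in the run plus 3 SD, cut at about 38% in these data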
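test system = CHO RD-HGA16 cells carrying human TAAR1 plus Gα16 | schedule = 17-24 h seeding, 75 min 37 °C dye, 30 min RT | compound dosing = 3 µM single concentration | control set = DMSO and PEA EC100 | replicates = n 1 | signal = Fluo-8 fluorescence, 5 s baseline then 140 s kinetic read | measure = percent activation vs PEA EC100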
MPTP counter: fluorescence retest of MPTP screen hits in isolated mitochondria, single concentration | shares compounds with MPTP inh | membrane potential, Rhodamine 123 fluorescence | inhibition, % at 10 µM | 5,000 compounds, 78% hits | AID 624504, 2012; in the data active means inhibition above about 22%;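 further: 0% = DMSO vehicle and 100% = positive control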
Numbers without * were called inactive; . = no result shown.

SMILES	GPR7 antag	DAGLB inh	TAAR1 antagonist	MPTP inh	TAAR1 ag	MPTP counter
CC(=O)c1ccc(NC(=O)Nc2ccc(Br)cc2C)cc1	-15.1	-5.6	6.5	89.8*	10.8	96.5*
Cn1nnnc1SCCNCc1ccccc1OCc1ccc(Cl)cc1	10.3	-0.6	1.6	1.5	10.2	.
COc1ccc(OC)c(-c2csc(NC(=O)Cc3ccc(F)cc3)n2)c1	-11.9	-4.3	40.3	2.5	0.1	.
CN(C(=O)c1cccc(NC(=O)Cc2cccc(NC(=O)C3CCCN(C(=O)C4CCCC4)C3)c2)c1)C1CC1 (stereo unspecified)	.	-0.1	-12.9	5.8	2.2	.
Cc1ccc(C(=O)NC(CCc2ccccc2)C(=O)O)cc1 (stereo unspecified)	.	-0.5	6.5	1.7	-0.5	.
COc1ccc(CCN(C)C(=O)Cc2ccc(-c3ccccc3)cc2)cc1OC	9.7	-4.1	-0.6	64.4*	3.0	72.4*
O=C(NCCN1C(=O)S/C(=C\c2ccc(Cl)c(Cl)c2)C1=O)C1COc2ccccc2O1 (stereo unspecified)	0.0	-1.4	22.6	99.3*	4.5	91.7*
CCOC(=O)C1(CCOC)CCN(C/C=C/c2ccccc2OC)CC1	-2.6	-0.5	-15.8	89.5*	5.6	49.1*
O=C(N/N=C/c1cc(Br)ccc1O)Nc1ccccc1	-5.8	4.2	33.5	98.6*	16.5	64.5*
COC(=O)c1ccc(NC(=O)N2CCCC(C(=O)c3ccccc3OC)C2)cc1 (stereo unspecified)	3.1	-2.8	35.0	69.6*	13.8	75.4*
O=C(C[C@H]1CC[C@H](NC(=O)C2CCOCC2)[C@@H](CO)O1)NCc1ccncc1	.	.	-11.0	1.2	3.6	.
O=C(Nc1ccc([N+](=O)[O-])cc1)Nc1ccc(Cl)cc1F	8.5	-1.4	-0.7	99.8*	17.5	100.8*
CN(C(=O)[C@H]1O[C@@H](n2cnc3c(=O)[nH]c(N)nc32)[C@H](O)[C@@H]1O)C1CCCCC1	.	.	-8.3	.	3.0	.
N#Cc1c(N)[nH]c(C(=O)c2ccccc2)c1-c1ccc(Br)cc1	.	.	-22.3	.	9.3	.
COC(=O)C1=C(C)N(Cc2cccc(C(F)(F)F)c2)C(=NCc2ccc(C(F)(F)F)cc2)NC1c1cccc(C(F)(F)F)c1 (stereo unspecified)	.	.	18.8	.	7.6	.
Cc1cc(Nc2cccc(Br)c2)c2ccccc2n1	.	1.9	-6.7	83.3*	3.0	74.5*
COc1ccc(/C=N/NC(=O)c2cc(Br)ccc2O)cc1Cn1cc(Cl)cn1	5.9	5.8	-6.5	67.6*	2.9	53.5*
Cc1cc(Cl)cc(Cl)c1CNc1c([N+](=O)[O-])c(=O)oc2ccccc12	-5.9	-1.6	7.7	90.3*	6.8	96.0*
COc1cccc(C2c3[nH]c4ccccc4c3C[C@H]3C(=O)N(C4CC4)CC(=O)N23)c1 (stereo partly specified)	10.3	-2.3	0.2	3.5	7.5	.
CCCCCCN1CCN(C2CN(Cc3cn(Cc4ccc(C)cc4)nn3)S(=O)(=O)C2)CC1 (stereo unspecified)	.	.	-25.7	0.7	-0.3	.
O=C1NC(=S)S/C1=C\c1ccc(SCc2ccccc2)o1	1.3	13.5	16.6	78.4*	4.8	62.3*
CC(=O)Nc1cc(-c2cccc(C(=O)N(C)C)c2)cn2c(-c3ccccc3)cnc12	.	.	-0.7	-1.0	6.6	.
CCCCc1ccc(S(=O)(=O)NC(=O)C2(C)CCN2C(=O)Cc2ccccc2)cc1 (stereo unspecified)	.	.	-8.9	0.2	1.6	.
Clc1ccc(NC2(c3nnnn3C3CCCCC3)CCCCC2)cc1	-3.3	-3.1	-6.9	91.3*	10.5	91.4*
CCOc1ccc(S(=O)(=O)Nc2cccc(C(=O)N3CC(C)OC(C)C3)c2)cc1 (stereo unspecified)	.	1.7	-17.6	0.3	2.6	.
CCN1C(=O)[C@H]2[C@@H](c3ccc(C(F)(F)F)cc3)N[C@]3(CCCN(Cc4ccc(C(F)(F)F)cc4)C3=O)[C@H]2C1=O	.	-5.7	-34.6	3.7	0.4	.
O=C(C1CC1)N1CCc2cc(S(=O)(=O)NCCC3=CCCCC3)ccc21	-10.6	0.2	21.9	62.4*	15.8	46.0*
